Reference: publication PMC6719797 (Bioorganic & medicinal chemistry letters, 2019)
Blank lines part the entries; values can stand above or below the molecule they belong to.

Legend:
DNA polymerase kappa = conditions: read-out: IC50 DNA polymerase kappa; ref PubChem; cited from earlier work
human UCK2 [1] = biological target: T1, human UCK2 (Homo sapiens, UniProt Q9BZX2); type: biochemical; conditions: kinetic analysis
T1 sequence (Q9BZX2 1-261): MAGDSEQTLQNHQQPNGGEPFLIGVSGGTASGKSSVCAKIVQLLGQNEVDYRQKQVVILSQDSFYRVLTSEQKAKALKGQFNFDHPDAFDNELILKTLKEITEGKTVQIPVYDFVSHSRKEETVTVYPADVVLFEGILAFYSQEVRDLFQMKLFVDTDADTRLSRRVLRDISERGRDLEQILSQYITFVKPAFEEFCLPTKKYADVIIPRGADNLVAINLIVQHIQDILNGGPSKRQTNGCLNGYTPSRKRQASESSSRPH
Summary of the method: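 C-terminally His6-tagged human UCK2 was purified by Ni-NTA and then ion-exchange chromatography. UCK2-generated ADP was coupled through pyruvate kinase and lactate dehydrogenase, and NADH consumption was followed continuously at 340 nm. To determine the mode of inhibition, uridine or ATP was titrated at several fixed inhibitor concentrations, and Ki values were derived for each substrate.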

DNA polymerase eta = conditions: read-out: IC50 DNA polymerase eta; ref PubChem; cited from earlier work
human UCK2 [2] = biological target: T1, human UCK2; assay: ADP-Glo kinase assay for UCK2 activity; type: biochemical; conditions: for IC50 obtained from validation experiments: retested in the ADP-Glo assay, unit given
K562 cells = assay: 5-EU uridine salvage assay; type: cell-based; conditions: for %Inhibition at highest tested concentration (EU assay): K562 cells, 50 µM compound, 5-EU salvage
Summary of the method: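 K562 cells, untreated or pre-treated with the DHODH inhibitor GSK983, were given 5-ethynyl-uridine (5-EU) with test compound at a fixed concentration (50 µM). Salvaged 5-EU incorporated into cellular RNA was detected with a fluorescent click probe. Dipyridamole (20 µM) served as the uridine-salvage inhibitor control.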

A549 cells = assay: 5-EU uptake assay in A549 cells; type: cell-based
DNA polymerase beta = conditions: read-out: IC50 DNA polymerase beta; HTS hit; ref PubChem; cited from earlier work
DNA polymerase iota = conditions: read-out: IC50 DNA polymerase iota; HTS hit; ref PubChem; cited from earlier work
CMPK1 = biological target: T2, CMPK1 (Homo sapiens, UniProt P30085); assay: ADP-Glo screen for CMPK1; type: biochemical; conditions: analogous ADP-Glo screen
T2 sequence (P30085 1-196): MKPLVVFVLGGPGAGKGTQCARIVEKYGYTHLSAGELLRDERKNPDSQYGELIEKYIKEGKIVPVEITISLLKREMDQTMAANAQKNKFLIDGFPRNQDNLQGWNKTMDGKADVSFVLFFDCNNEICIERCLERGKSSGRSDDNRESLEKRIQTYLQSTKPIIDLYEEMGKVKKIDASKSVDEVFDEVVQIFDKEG

[3] = substrate: O=c1ccn([C@@H]2O[C@H](CO)[C@@H](O)[C@H]2O)c(=O)[nH]1; assay: ADP-Glo kinase assay for UCK2 activity; type: biochemical, human; conditions: other: steady state conditions, named substrate varied

Mode of inhibition with respect to uridine and ATP (human UCK2 [1]): non-competitive
Molecule: O=C(CSc1nc2n(-c3ccc(F)cc3)[nH]cc-2c(=O)n1)Nc1ccc(Br)cc1 [compound 135416439]
IC50 (DNA polymerase kappa): 16 µM
IC50 (DNA polymerase eta): 56 µM

IC50 obtained from validation experiments (human UCK2 [2]): completely inactive
Molecule: O=C(CSCn1[nH]nc2c(=O)nc(Cc3ccc(F)cc3)nc1-2)Nc1ccc(F)cc1 [135546734–2]

IC50 obtained from validation experiments (human UCK2 [2]): completely inactive
Molecule: COc1cccc(NC(=O)CSCn2[nH]nc3c(=O)nc(Cc4ccc(F)cc4)nc2-3)c1 [135546734–3]
%Inhibition at highest tested concentration (EU assay) (K562 cells): No inhibition

Mode of inhibition with respect to uridine and ATP (human UCK2 [1]): similarly non-competitive
Inhibition of CMPK1 (CMPK1): no inhibition
Molecule: Cc1cc(C)cc(NC(=O)CSCn2[nH]nc3c(=O)nc(Cc4ccc(F)cc4)nc2-3)c1 [compound 135546734]
IC50 (DNA polymerase beta): 40 µM
inhibition at 50 µM (K562 cells; Homo sapiens, K562, read-out: %Inhibition at highest tested concentration (EU assay), K562 cells, 50 µM compound, 5-EU salvage): ~40%
IC50 (DNA polymerase iota): 79 µM
IC50 (DNA polymerase eta): 79 µM

Second part, the molecule before the results:

Molecule: Cc1ccc(-c2nc3c(c(SCC(=O)Nc4cccc(C(=O)O)c4)n2)Cc2cccc(C)c2O3)cc1 [compound 20874830]
Mode of inhibition with respect to uridine and ATP (human UCK2 [1]): primarily non-competitive

Molecule: Cc1ccc(-c2nc3c(c(SCC(=O)Nc4ccccc4)n2)Cc2cccc(C)c2O3)cc1 [20874830–1]
%Inhibition at highest tested concentration (EU assay) (K562 cells): No inhibition

Molecule: O=C(N[C@@H]1CCCc2c1[nH]c1ccc(Cl)cc21)c1ccccn1 [GSK983, reference compound]
Effect on uridine salvage (5-EU assay) (K562 cells; K562 cells treated with GSK983 vs untreated): significantly increased uridine salvage

Molecule: OCCN(CCO)c1nc(N2CCCCC2)c2nc(N(CCO)CCO)nc(N3CCCCC3)c2n1 [Dipyridamole, dipyridamole]
Inhibition of 5-EU uptake (A549 cells): inhibits 5-EU uptake in a dose-dependent manner

Molecule: Nc1ncnc2c1ncn2[C@@H]1O[C@H](COP(=O)(O)OP(=O)(O)OP(=O)(O)O)[C@@H](O)[C@H]1O [ATP]
Km (human UCK2 [2]; read-out: KM (UCK2 substrate), steady state conditions, named substrate varied): 61 ± 1 µM

B1: human UCK2 (Homo sapiens) (protein)
chain: MAGDSEQTLQNHQQPNGGEPFLIGVSGGTASGKSSVCAKIVQLLGQNEVDYRQKQVVILSQDSFYRVLTSEQKAKALKGQFNFDHPDAFDNELILKTLKEITEGKTVQIPVYDFVSHSRKEETVTVYPADVVLFEGILAFYSQEVRDLFQMKLFVDTDADTRLSRRVLRDISERGRDLEQILSQYITFVKPAFEEFCLPTKKYADVIIPRGADNLVAINLIVQHIQDILNGGPSKRQTNGCLNGYTPSRKRQASESSSRPH
Km [3]: 62 ± 5 µM
